The text below walks through data of ChEMBL document CHEMBL1154894, “Paltolides A--C, anabaenopeptin-type peptides from the palau sponge Theonella swinhoei” (J Nat Prod, 2010).

The source made the active and inactive calls. The calls are words filed in the database; no cut-off is given here. Numbered stars: 1 amine (or outer) side, 2 acyl side, 3 side chain; on linkers, the order of the positions; unused ones are H or OH. Bridge positions count the residues as written; N and C are the ends. Square brackets hold non-standard residues; d marks the D form. Peptide text beside a SMILES is read from it. X1 = O=C([C@H](Cc1c[nH]c2cc(Cl)c(O)cc12)N[*:1])[*:2]; NMeL = CN[C@@H](CC(C)C)C(=O)O; CO = O=C([*:1])[*:2]

One series concerns HCT-116. The experiment in a line: Cytotoxicity against human HCT116 cells assessed as cell viability up to 100 ug/ml after 72 hrs by MTT assay. The series is classed as functional, cell-based. The gist of the method: (§1)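 MTT viability kit assay. Cells seeded at 2 × 10^4 per well and left to adhere 18 h. Exposed to compound for 24 h, then medium replaced or diluted 3-fold with fresh growth medium. Incubated a further 48 h before MTT read-out at A570. At least two separate experiments, each in duplicate.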
A general note: Tetrazolium assays rely on reduction of a dye to a coloured formazan, in cell work by metabolically active cells.

Another series relates to TZM. Kind of series: Cytotoxicity against human TZM-bl cells assessed as cell viability up to 100 ug/ml after 72 hrs by MTT assay. The series is classed as functional, cell-based. A digest of the protocol:
as §1

The subject of series [1] is Human immunodeficiency virus 1. The experiment in a line: Antiviral activity against HIV1 expressing SF162 envelope assessed as inhibition of viral entry in human TZM-bl cells up to 100 ug/ml after 48 hrs by luciferase reporter gene assay. It is filed as functional, organism-based. A digest of the protocol:
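Single-round HIV-1 neutralization in TZM-BL cells using virus pseudotyped with SF162 Envelope, under previously published conditions. At least two separate experiments, each run in duplicate.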

A short description of series [2]: Cytotoxicity against african green monkey BSC1 cells assessed as cell viability up to 100 ug/ml after 72 hrs by MTT assay. The settings on record: chlorocebus aethiops, bsc-1, 72 h. The series is classed as cell-based. The gist of the method: as §1

Regarding `CC(C)C[C@@H]1NC(=O)[C@H](C)NC(=O)[C@H](NC(=O)N[C@@H](CCCNC(=N)N)C(=O)O)CCCCNC(=O)[C@H](Cc2c[nH]c3ccc(O)cc23)NC(=O)[C@H](CC(C)C)N(C)C1=O` [PALTOLIDE B], the outcome (in the series on HCT-116; with TZM; in series [1]) was inactive. The Activity result in series [2] was “Not Active”.

Take `CC(C)C[C@@H]1NC(=O)[C@H](C)NC(=O)[C@H](NC(=O)N[C@@H](CCCNC(=N)N)C(=O)O)CCCCNC(=O)[C@H](Cc2c[nH]c3ccccc23)NC(=O)[C@H](CC(C)C)NC1=O` [PALTOLIDE A]: the outcome (in the series with HCT-116; with TZM; in series [1]) was inactive. Moreover, the Activity entry in series [2] is “Not Active”.

As to `CC(C)C[C@@H]1NC(=O)[C@H](C)NC(=O)[C@H](NC(=O)N[C@@H](CCCNC(=N)N)C(=O)O)CCCCNC(=O)[C@H](Cc2c[nH]c3cc(Cl)c(O)cc23)NC(=O)[C@H](CC(C)C)N(C)C1=O` ({Arg-CO}-[dK]AL[NMeL][X1]; lactam 1-C), the outcome (in the series with HCT-116; in the series on TZM; in series [1]) was inactive. In addition, in series [2], the Activity result is “Not Active”.

For the compound `CC(C)C[C@@H]1NC(=O)[C@H](C)NC(=O)[C@H](NC(=O)N[C@@H](CCCNC(=N)N)C(=O)O)CCCCNC(=O)[C@H](Cc2c[nH]c3cc(Br)ccc23)NC(=O)[C@H](CC(C)C)N(C)C1=O` [PALTOLIDE C], the outcome (with HCT-116; in the series on TZM; in series [1]) was inactive. Besides, the Activity result in series [2] is listed as “Not Active”.
